Compound activity (PubChem BioAssay)
ASAP1 GAP inh: ASAP1 ArfGAP inhibition. Q9ULH1. inhibition, % at 16.5 µM. ASAP1-stimulated ARF1 GTP hydrolysis, GDP FP detection. 0.19% of 360,000 active; in the data active means inhibition above about 25%;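 further: 0% = vehicle with enzyme and substrate and 100% = no enzyme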
Target sequence (Q9ULH1 325-724 limits assumed): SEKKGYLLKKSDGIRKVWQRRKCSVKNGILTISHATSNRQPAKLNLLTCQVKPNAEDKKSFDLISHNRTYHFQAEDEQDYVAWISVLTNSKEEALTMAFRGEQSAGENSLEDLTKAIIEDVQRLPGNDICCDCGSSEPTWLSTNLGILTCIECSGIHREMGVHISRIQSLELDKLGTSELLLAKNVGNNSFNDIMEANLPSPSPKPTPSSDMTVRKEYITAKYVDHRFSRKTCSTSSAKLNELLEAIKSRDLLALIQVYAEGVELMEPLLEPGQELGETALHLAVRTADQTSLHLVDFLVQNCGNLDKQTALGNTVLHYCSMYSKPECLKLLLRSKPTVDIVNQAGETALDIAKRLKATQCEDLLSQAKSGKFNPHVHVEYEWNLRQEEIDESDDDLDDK
PAFAH2 inh: inhibitors of human PAFAH2; Q99487; recombinant PAFAH2, FP-rhodamine activity probe, fluorescence polarization; inhibition, % at 3.39 µM; 0.99% of 340,000 active; AID 492956;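 active means inhibition above the mean over all tested compounds plus 3 SD, cut at about 30% in these data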;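 further: inhibitors block probe labeling of enzyme so polarization drops; 0% = enzyme with DMSO and 100% = wells lacking PAFAH2 protein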
ARFGAP1 inh: inhibits rat ARF GTPase activating protein 1. Q62848. Arfgap1-stimulated ARF1 GTP hydrolysis, GDP FP detection. inhibition, % at 16.5 µM. 0.26% of 360,000 active. AID 651572;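 active means inhibition above a per-plate limit, mean inhibition of low control wells plus 3 SD, cut at about 25% in these data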;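 further: 0% = DMSO wells with enzyme and 100% = wells lacking Arfgap1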
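system = rat Arfgap1 catalytic domain, aa 1-136 | technique = FP, GDP Alexa 633 tracer displaced from anti-GDP antibody, 620/688 nm | compound = one concentration, 16.5 µM, DMSO 1.26% | medium = HEPES-based buffer, pH 7.5 | timing = compound-enzyme preincubation 20 min, reaction 120 min, detection 60 min, 25 °C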
PAFAH1B3 FP inh: blocks human PAF acetylhydrolase 1B catalytic subunit 3; inhibition, % at 3.39 µM; recombinant PAFAH1B3, FP-rhodamine probe, fluorescence polarization; AID 492972; Q15102; 0.28% of 340,000 active;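 active means inhibition above the screen-wide average of all tested compounds plus 3 SD, cut at about 25% in these data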;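 further: 0% = enzyme with DMSO only and 100% = wells lacking PAFAH1B3 protein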
Target sequence (Q15102 whole entry, looked up): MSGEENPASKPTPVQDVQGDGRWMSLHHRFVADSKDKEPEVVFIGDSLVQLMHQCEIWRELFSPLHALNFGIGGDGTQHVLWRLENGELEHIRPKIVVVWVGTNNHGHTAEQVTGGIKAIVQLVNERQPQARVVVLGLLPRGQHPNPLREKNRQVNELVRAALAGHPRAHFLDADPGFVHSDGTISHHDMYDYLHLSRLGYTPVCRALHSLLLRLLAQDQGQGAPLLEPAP
PAFAH1B2 inh: PAFAH1B2 (human) inhibition. P68402. recombinant PAFAH1B2, FP-rhodamine activity probe, fluorescence polarization. inhibition, % at 3.39 µM. 1.2% of 340,000 active. AID 492953;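 active means inhibition above the mean of all tested compounds plus 3 SD, cut at about 24% in these data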;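 further: 0% = enzyme with DMSO and 100% = wells lacking PAFAH1B2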
pPAFAH FP inh: pPAFAH (human) enzyme inhibition; Q13093; inhibition, % at 3.39 µM; 1.5% of 330,000 active; recombinant pPAFAH, FP-rhodamine probe fluorescence polarization; AID 463082;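 active means inhibition above the mean inhibition across the screen plus 3 SD, cut at about 25% in these data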;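 further: inhibitors block binding of the rhodamine activity-based probe so polarization drops; 0% = enzyme with DMSO and 100% = wells lacking pPAFAH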
PAFAH2 FP conf: PAFAH2 (human) inhibition, confirmed; inhibition, % at 3.39 µM; recombinant PAFAH2, FP-rhodamine activity probe, fluorescence polarization; shares compounds with PAFAH2 inh; 65% of 2,300 active; AID 493030;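 active means mean inhibition over three repeats above a set limit taken from the earlier primary screen, cut at about 30% in these data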;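 further: inhibitor blocks binding of rhodamine activity probe so polarization falls; 0% = enzyme with DMSO and 100% = wells lacking PAFAH2 protein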
* hit, by the source's call; / = no result given. Only some compounds are listed: those with a hit (about 2.7% of all), similar ones and a draw of the others.

SMILES	ASAP1 GAP inh	PAFAH2 inh	ARFGAP1 inh	PAFAH1B3 FP inh	PAFAH1B2 inh	pPAFAH FP inh	PAFAH2 FP conf
COc1ccccc1CCn1cnc(-c2ccc(OC)c(OC)c2)c1CC(C)C	2	/	-2	/	/	/	/
C[C@H](CO)N1C[C@H](C)[C@@H](CN(C)S(=O)(=O)c2cccs2)Oc2ccc(NC(=O)Nc3ccc(C(F)(F)F)cc3)cc2C1=O	13	-96	1	-82	-40	-29	/
C[C@@H]1ON(C)[C@H]2C[C@H]3c4[nH]c5c(-c6cc(Cl)cc(Cl)c6)cccc5c4CCN3C(=O)[C@@H]12	8	/	3	/	/	/	/
Cc1ccc(C(=O)c2ccccc2C(=O)OCC(=O)NC(C)(C)C)cc1	3	62*	-3	9	0	1	51*
O=C(NC1CC1)C1Nc2ccc(OC(F)(F)F)cc2C2C=CCC12 (stereo not drawn)	12	3	-4	1	1	6	/
Cc1ccc(C(=O)N[C@H](C(=O)Nc2cccc(S(=O)(=O)N3CCOCC3)c2)C(C)C)cc1	8	/	11	/	/	/	/
N#Cc1ccccc1OCC(=O)NNC(=O)CCC1CCCC1	-3	41*	-5	1	6	16	26
O=C(Cc1c[nH]c2ccccc12)Nc1ccc(Nc2cccnc2)c(Br)c1	10	/	-4	/	/	/	/
O=C(COC(=O)C1CC1)NC(=O)c1ccccc1	-1	32*	-10	2	11	0	13
CC(C)NC(=O)N(C)C[C@H]1OCc2cn(nn2)CCCC(=O)N([C@H](C)CO)C[C@@H]1C	-6	/	-6	/	/	/	/
O=C(COC(=O)c1sc2cc(Cl)ccc2c1Cl)Nc1ncc(Cl)cc1Cl	-5	/	2	/	/	17	/
COc1cc(/C=C/C(=O)OCC(=O)NC(C)c2ccccc2)cc(OC)c1OC (stereo not drawn)	-4	31*	10	8	3	5	14
CCOC(=O)[C@H]1[C@H]2COc3ccc(Br)cc3[C@@H]2N2C(=O)c3ccc(Cl)cc3NC(=O)[C@@]12C	6	-18	3	5	-2	4	/
CCOC(=O)C1=C[C@@H](C(C)(C)C)N(S(=O)(=O)c2ccc(C)cc2)[C@H]1c1ccc(Cl)c(Cl)c1	8	/	4	/	/	/	/
CCN=C1S/C(=C\c2cn(CC)c3ccccc23)C(=O)N1CC	8	6	-10	9	6	9	/
CCCNC(=O)Nc1cc(S(=O)(=O)CC)ccc1O	-7	2	3	3	-2	8	/
O=C(COC(=O)C1CC1)Nc1ccc(OC(F)F)cc1	-3	55*	-16	9	1	13	46*
COc1ccccc1/C=N/OC(=O)c1ccc(C)cc1	17	87*	14	-2	1	11	75*
Cc1ccc(C(=O)OCC(=O)NCC(F)(F)F)cc1C	-5	53*	-1	-4	7	6	50*
COC(=O)c1ccccc1S(=O)(=O)NNC(=O)Nc1ccccc1	3	34*	-3	-2	-1	1	18
CCN1CCN(Cc2c(O)ccc3c2O/C(=C\C=C\c2ccccc2)C3=O)CC1	8	36*	16	-3	0	2	32*
OCCC1CN(Cc2c(F)cccc2Cl)CCN1C1CCCC1 (stereo not drawn)	-9	7	5	4	2	0	/
CCOC(=O)c1nc(C)n(-c2ccc(Cl)cc2)n1	15	-10	12	7	4	8	/
O=C(COC(=O)c1ccc2c(c1)OCO2)Nc1ccccc1OC(F)F	5	47*	7	5	3	12	46*
COc1ccc(N(CC(=O)Nc2cc(C)cc(C)c2)S(=O)(=O)c2ccccc2[N+](=O)[O-])c(OC)c1	3	-6	17	-5	-1	2	/
SMILES	ASAP1 GAP inh	PAFAH2 inh	ARFGAP1 inh	PAFAH1B3 FP inh	PAFAH1B2 inh	pPAFAH FP inh	PAFAH2 FP conf
Cc1ccc(C(=O)OCc2nnc(-c3ccccc3)o2)s1	0	81*	-8	5	3	3	73*
CCOc1ccc(C(=O)OCC(=O)NCc2ccccc2)cc1OCC	8	72*	-2	9	2	1	66*
C[C@@H]1ON(C)[C@H]2C[C@H]3c4cc(Br)ccc4CCN3C[C@@H]12	-1	/	-8	/	/	/	/
O=C(O)c1cc(-c2ccc(/C=C3/SC(=S)N(Cc4ccccc4)C3=O)o2)ccc1Cl	-13	34*	4	3	3	/	26
COC(=O)[C@]12C[C@H](CC(=O)NCC34CC5CC(CC(C5)C3)C4)C(=O)N(Cc3ccc4c(c3)OCO4)C1=C[C@H](C(C)(C)C)O[C@@H]2C	9	/	-3	/	/	/	/
COc1cccc(CNC(=O)[C@H]2CCCN2C(=O)[C@H]2CCCN2C(=O)c2ccccc2C(F)(F)F)c1	18	/	-2	/	/	/	/
CC(=O)N1CCN(c2ccc(NCc3cccs3)cc2)CC1	6	1	-2	4	4	15	/
O=C1NC(c2ccc(Cl)c([N+](=O)[O-])c2)Nc2ccccc21 (stereo not drawn)	-13	11	-4	14	3	-4	/
O=c1oc(-c2cc3ccccc3o2)nc2sc3c(c12)CCCC3	-5	69*	-2	0	-7	2	68*
Cc1ccccc1S(=O)(=O)N1CCCc2nc(-c3ccc(F)cc3)ccc21	-12	/	-2	/	/	/	/
O=C(COC(=O)c1ccc(Cl)c(S(=O)(=O)N2CCCC2)c1)NC1CCCC1	0	41*	3	9	1	20	29
CN1CCN(c2ccccc2NC(=O)Cn2ncc3c([nH]c4ccccc43)c2=O)CC1	-7	3	10	-4	6	2	/
C[C@@H]1CN(c2ccc(N3CCN(C(=O)OC(C)(C)C)C[C@@H]3C)cc2C#N)CCN1Cc1ccccc1	-7	/	4	/	/	/	/
Cc1ccc(C(=O)OCC(=O)NCc2cccs2)cc1S(=O)(=O)N1CCOCC1	2	49*	0	2	-1	14	38*
N#Cc1ccccc1NC(=O)COC(=O)/C=C/c1ccc(S(=O)(=O)N2CCOCC2)cc1	16	51*	1	5	2	6	31*
O=C(COc1ccccc1)NCC(=O)N1CCCC(C(F)(F)F)C1 (stereo not drawn)	-4	2	6	5	5	/	/
Cc1cc(Br)cn2c(Cc3ccccc3C(F)(F)F)c(-c3cccc(Cl)c3)nc12	3	/	10	/	/	/	/
COc1ccc(C(=O)O/N=C(\C)c2ccccc2)cc1	0	62*	0	3	1	10	45*
Cc1ccccc1CN1[C@@H](C)[C@H](c2ccccc2)Oc2cccc(NCCc3ccccc3)c2S1(=O)=O	-6	/	-15	/	/	/	/
O=C1NC(c2ccc3c(c2)OCO3)c2c(-c3ccccc3)n[nH]c21 (stereo not drawn)	-8	/	9	/	/	/	/
